Results from ChEMBL document CHEMBL1914457, “Syntheses of phenylpyrazolodiazepin-7-ones as conformationally rigid analogs of aminopyrazole amide scaffold and their antiproliferative effects on cancer cells” (Bioorg Med Chem, 2011).

Legend:
U-937 = test: Growth inhibition of human U937 cells after 24 hrs by thiazolyl blue tetrazolium bromide staining-based MTT assay; type: functional; conditions: U-937, 24 h
Summary of the method: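 U937 cells kept in RPMI 1640 with 10% FBS, 1% penicillin/streptomycin and 25 mM HEPES at 37 °C, 5% CO2. Seeded at 5 × 10^3 cells/well and incubated 24 h before treatment. Compounds given as a threefold serial dilution over 12 points. Viability read by MTT reduction with thiazolyl blue tetrazolium bromide as absorbance at 570 nm.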

[1] = Growth inhibition of human A375P cells after 24 hrs by MTT assay; type: functional
Summary of the method: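 A375P cells grown in DMEM with 10% FBS and 1% penicillin/streptomycin at 37 °C, 5% CO2. Cells lifted with 0.05% trypsin-0.02% EDTA, seeded at 5 × 10^3 cells/well and held 24 h before treatment. Compounds given as a threefold serial dilution over 12 points. Viability read by MTT reduction (CellTiter 96) as absorbance at 590 nm; IC50 fitted from the curve.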

[2] = molecular target: T1, RAF proto-oncogene serine/threonine-protein kinase (Homo sapiens, UniProt P04049); test: Inhibition of human CRAF using [gamma-33P]ATP after 40 mins by scintillation counting
Summary of the method: (§1)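 Human c-Raf (5–10 mU) was run in 25 mM Tris pH 7.5 with 0.02 mM EGTA, 10 mM Mg acetate and 0.66 mg/mL myelin basic protein as substrate. The reaction was started with Mg–[γ-33P]ATP (about 500 cpm/pmol; ATP concentration not stated) and run 40 min at room temperature. It was stopped with 3% phosphoric acid, spotted on P30 filtermat, washed in 75 mM phosphoric acid and methanol, and scintillation counted.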

[3] = molecular target: Serine/threonine-protein kinase B-raf (Homo sapiens, UniProt P15056, V600E); test: Inhibition of BRAF V600E mutant
[4] = molecular target: T2, Serine/threonine-protein kinase mTOR (Homo sapiens, UniProt P42345); test: Inhibition of MTOR
[5] = molecular target: Tyrosine-protein kinase ABL1 (Homo sapiens) (UniProt P00519); test: Inhibition of Abl1 at 10 uM
[6] = molecular target: Macrophage-stimulating protein receptor (Homo sapiens) (UniProt Q04912); test: Inhibition of RON at 10 uM
[7] = molecular target: Glycogen synthase kinase-3 beta (Homo sapiens) (UniProt P49841); test: Inhibition of GSK3-beta at 10 uM
[8] = system: Serine/threonine-protein kinase B-raf (Homo sapiens), P15056 [V600E]; test: Inhibition of BRAF V599E mutant at 10 uM
[9] = molecular target: Mast/stem cell growth factor receptor Kit (Homo sapiens) (UniProt P10721); test: Inhibition of cKIT at 10 uM
[10] = molecular target: Serine/threonine-protein kinase PLK1 (Homo sapiens) (UniProt P53350); test: Inhibition of PLK1 at 10 uM
[11] = molecular target: ALK tyrosine kinase receptor (Homo sapiens) (UniProt Q9UM73); test: Inhibition of Alk at 10 uM
[12] = molecular target: RAC-alpha serine/threonine-protein kinase (Homo sapiens) (UniProt P31749); test: Inhibition of AKT1 at 10 uM
[13] = molecular target: Proto-oncogene tyrosine-protein kinase Src (Homo sapiens) (UniProt P12931); test: Inhibition cSRC at 10 uM
[14] = molecular target: Cyclin-dependent kinase 1/cyclin B1 (Homo sapiens) (UniProt P06493+P14635); test: Inhibition of CDK1/Cyclin B at 10 uM; type: protein-complex assay
[15] = molecular target: Dual specificity mitogen-activated protein kinase kinase 1 (Homo sapiens) (UniProt Q02750); test: Inhibition of MEK1 at 10 uM
[16] = molecular target: Tyrosine-protein kinase JAK3 (Homo sapiens) (UniProt P52333); test: Inhibition of JAK3 at 10 uM
[17] = molecular target: Vascular endothelial growth factor receptor 2 (Homo sapiens) (UniProt P35968); test: Inhibition of KDR at 10 uM
[18] = molecular target: Epidermal growth factor receptor (Homo sapiens) (UniProt P00533); test: Inhibition EGFR at 10 uM
[19] = molecular target: Mitogen-activated protein kinase 14 (Homo sapiens) (UniProt Q16539); test: Inhibition of p38alpha at 10 uM
[20] = molecular target: T2, Serine/threonine-protein kinase mTOR; test: Inhibition of MTOR at 10 uM
[21] = molecular target: T1, RAF proto-oncogene serine/threonine-protein kinase; test: Inhibition of human CRAF using [gamma-33P]ATP at 10 uM after 40 mins by scintillation counting; summary of the method: as §1
[22] = molecular target: Mitogen-activated protein kinase 10 (Homo sapiens) (UniProt P53779); test: Inhibition of JNK3 at 10 uM
[23] = molecular target: T3, Phosphatidylinositol 4,5-bisphosphate 3-kinase catalytic subunit alpha isoform (Homo sapiens, UniProt P42336); test: Inhibition of PI3Kalpha at 10 uM
[24] = molecular target: Hepatocyte growth factor receptor (Homo sapiens) (UniProt P08581); test: Inhibition of cMet at 10 uM
[25] = molecular target: BDNF/NT-3 growth factors receptor (Homo sapiens) (UniProt Q16620); test: Inhibition of TRKB at 10 uM
[26] = molecular target: Receptor-type tyrosine-protein kinase FLT3 (Homo sapiens) (UniProt P36888); test: Inhibition of FLT3 at 10 uM
[27] = molecular target: Fibroblast growth factor receptor 3 (Homo sapiens) (UniProt P22607); test: Inhibition of FGFR3 at 10 uM
[28] = molecular target: Mitogen-activated protein kinase 1 (Homo sapiens) (UniProt P28482); test: Inhibition of ERK2 at 10 uM
[29] = molecular target: Fibroblast growth factor receptor 2 (Homo sapiens) (UniProt P21802); test: Inhibition of FGFR2 at 10 uM
[30] = molecular target: Tyrosine-protein kinase Lyn (Homo sapiens) (UniProt P07948); test: Inhibition of LYN at 10 uM
[31] = molecular target: Tyrosine-protein kinase Lck (Homo sapiens) (UniProt P06239); test: Inhibition of LCK at 10 uM
[32] = molecular target: Aurora kinase A (Homo sapiens) (UniProt O14965); test: Inhibition of Aurora-A at 10 uM
[33] = molecular target: Insulin-like growth factor 1 receptor (Homo sapiens) (UniProt P08069); test: Inhibition of IGF1R at 10 uM
[34] = molecular target: Proto-oncogene tyrosine-protein kinase ROS (Homo sapiens) (UniProt P08922); test: Inhibition of ROS at 10 uM
[35] = molecular target: T3, Phosphatidylinositol 4,5-bisphosphate 3-kinase catalytic subunit alpha isoform; test: Inhibition of PI3Kalpha
[36] = molecular target: Macrophage colony-stimulating factor 1 receptor (Homo sapiens) (UniProt P07333); test: Inhibition of FMS at 10 uM
[37] = molecular target: Mitogen-activated protein kinase 8 (Homo sapiens) (UniProt P45983); test: Inhibition of JNK1 at 10 uM
[38] = molecular target: Cyclin-dependent kinase 2/cyclin E1 (Homo sapiens) (UniProt P24864+P24941); test: Inhibition of CDK2/Cyclin E at 10 uM; type: protein-complex assay
[39] = molecular target: Tyrosine-protein kinase SYK (Homo sapiens) (UniProt P43405); test: Inhibition of SYK at 10 uM
[40] = molecular target: Focal adhesion kinase 1 (Homo sapiens) (UniProt Q05397); test: Inhibition of FAK at 10 uM

COc1ccc(Cn2ncc3c2NC(=O)CC(c2cccc(NC(=O)Nc4cc(Cl)cc(Cl)c4)c2)=N3)cc1
GI50 (U-937): 6480 nM
GI50 [1]: 780 nM

O=C1CC(c2cccc(NC(=O)c3cc(N4CCOCC4)cc(C(F)(F)F)c3)c2)=Nc2cnn(Cc3ccccc3)c2N1
GI50 (U-937): > 30000 nM
GI50 [1]: > 30000 nM

Cc1cn(-c2cc(NC(=O)Nc3ccc(C4=Nc5cnn(Cc6ccccc6)c5NC(=O)C4)cc3)cc(C(F)(F)F)c2)cn1
GI50 (U-937): > 30000 nM
GI50 [1]: > 30000 nM

COc1ccc(Cn2ncc3c2NC(=O)CC(c2cccc(NC(=O)Nc4cccc(Cl)c4)c2)=N3)cc1
GI50 (U-937): 630 nM
GI50 [1]: 910 nM

COc1ccc(Cn2ncc3c2NC(=O)CC(c2cccc(NC(=O)Nc4ccc(Cl)cc4)c2)=N3)cc1
GI50 (U-937): 580 nM
GI50 [1]: 640 nM

COc1ccc(Cn2ncc3c2NC(=O)CC(c2cccc(NC(=O)Nc4cc(N5CCOCC5)cc(C(F)(F)F)c4)c2)=N3)cc1
GI50 (U-937): > 30000 nM
GI50 [1]: 3320 nM

O=C1CC(c2ccc(NC(=O)Nc3ccc(Cl)c(C(F)(F)F)c3)cc2)=Nc2cn[nH]c2N1
GI50 (U-937): > 30000 nM
GI50 [1]: > 30000 nM

COc1ccc(Cn2ncc3c2NC(=O)CC(c2cccc(NC(=O)Nc4cccc(C(F)(F)F)c4)c2)=N3)cc1
GI50 (U-937): 280 nM
GI50 [1]: 250 nM

Cc1cn(-c2cc(C(=O)Nc3cccc(C4=Nc5cnn(Cc6ccccc6)c5NC(=O)C4)c3)cc(C(F)(F)F)c2)cn1
GI50 (U-937): > 30000 nM
GI50 [1]: > 30000 nM

O=C1CC(c2ccc(NC(=O)Nc3cccc(Cl)c3)cc2)=Nc2cnn(Cc3ccccc3)c2N1
GI50 (U-937): 670 nM
GI50 [1]: 2070 nM

COc1ccc(Cn2ncc3c2NC(=O)CC(c2cccc(NC(=O)Nc4ccc(Cl)c(Cl)c4)c2)=N3)cc1
GI50 (U-937): 14900 nM
GI50 [1]: 3860 nM

O=C1CC(c2cccc(NC(=O)Nc3ccc(Cl)c(Cl)c3)c2)=Nc2cn[nH]c2N1
GI50 (U-937): > 30000 nM
GI50 [1]: > 30000 nM

O=C1CC(c2cccc(NC(=O)Nc3ccc(Cl)c(C(F)(F)F)c3)c2)=Nc2cnn(Cc3ccccc3)c2N1
GI50 (U-937): 7310 nM
IC50 [2]: 668 nM
IC50 [3]: Not Active
GI50 [1]: 4450 nM

O=C1CC(c2ccc(NC(=O)Nc3ccc(Cl)c(C(F)(F)F)c3)cc2)=Nc2cnn(Cc3ccccc3)c2N1
GI50 (U-937): 8680 nM
GI50 [1]: 1190 nM

O=C1CC(c2cccc(NC(=O)c3ccc(N4CCOCC4)c(C(F)(F)F)c3)c2)=Nc2cnn(Cc3ccccc3)c2N1
GI50 (U-937): 1750 nM
GI50 [1]: 2910 nM

O=C1CC(c2cccc(NC(=O)Nc3ccc(Cl)cc3)c2)=Nc2cn[nH]c2N1
GI50 (U-937): > 30000 nM
GI50 [1]: > 30000 nM

Cc1cn(-c2cc(C(=O)Nc3ccc(C4=Nc5cnn(Cc6ccccc6)c5NC(=O)C4)cc3)cc(C(F)(F)F)c2)cn1
GI50 (U-937): > 30000 nM
GI50 [1]: > 30000 nM

O=c1cc(N2CCOCC2)oc2c(-c3ccccc3)cccc12 [LY-294002]
IC50 [4]: 6800 nM

O=C1CC(c2cccc(NC(=O)c3ccc(Cl)c(C(F)(F)F)c3)c2)=Nc2cnn(Cc3ccccc3)c2N1
GI50 (U-937): 60 nM
inhibition [5]: 0%
inhibition [6]: 4.4%
inhibition [7]: 17.8%
inhibition [8]: 85.6%
inhibition [9]: 3.6%
inhibition [10]: 0%
inhibition [11]: 0%
inhibition [12]: 0%
inhibition [13]: 4.3%
inhibition [14]: 7%
inhibition [15]: 0%
inhibition [16]: 0%
inhibition [17]: 0%
inhibition [18]: 1.6%
inhibition [19]: 0%
inhibition [20]: 0%
inhibition [21]: 92.9%
IC50 [2]: 961 nM
inhibition [22]: 0%
inhibition [23]: 75.2%
inhibition [24]: 1.3%
inhibition [25]: 0.2%
inhibition [26]: 19.3%
IC50 ([3]; read-out: IC50): 655 nM
inhibition [27]: 0%
inhibition [28]: 0%
inhibition [29]: 0%
inhibition [30]: 4.6%
inhibition [31]: 5.6%
inhibition [32]: 6.5%
inhibition [33]: 1.9%
inhibition [34]: 0%
IC50 [35]: 2150 nM
inhibition [36]: 0.5%
inhibition [37]: 0%
inhibition [38]: 0.9%
inhibition [39]: 0%
inhibition [40]: 0%
GI50 [1]: 430 nM

O=C1CC(c2ccc(NC(=O)c3ccc(Cl)c(C(F)(F)F)c3)cc2)=Nc2cnn(Cc3ccccc3)c2N1
GI50 (U-937): 60 nM
GI50 [1]: 13100 nM

COc1ccc(Cn2ncc3c2NC(=O)CC(c2cccc(NC(=O)Nc4ccc(C(F)(F)F)cc4)c2)=N3)cc1
GI50 (U-937): 110 nM
GI50 [1]: 770 nM

O=C1CC(c2ccc(NC(=O)c3ccc(N4CCOCC4)c(C(F)(F)F)c3)cc2)=Nc2cnn(Cc3ccccc3)c2N1
GI50 (U-937): 210 nM
GI50 [1]: 16400 nM

CNC(=O)c1cc(Oc2ccc(NC(=O)Nc3ccc(Cl)c(C(F)(F)F)c3)cc2)ccn1 [SORAFENIB]
GI50 (U-937): 2850 nM
GI50 [1]: 5580 nM

COc1ccc(Cn2ncc3c2NC(=O)CC(c2ccc(NC(=O)Nc4ccc(Cl)c(C(F)(F)F)c4)cc2)=N3)cc1
GI50 (U-937): 7290 nM
GI50 [1]: 3930 nM
